Key:
[1] = Inhibition of Hepatitis C virus genotype 1a NS3/4A protease activity; design: species or system Hepatitis C virus subtype 1a
Outline: (§1)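 Recombinant NS3/4A protease was expressed in and purified from E. coli. Inhibition was measured by a time-resolved, internally quenched fluorescence assay at low enzyme concentration. Kis were reported.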

[2] = Inhibition of Hepatitis C virus genotype 2a NS3/4A protease activity; design: species or system Hepatitis C virus subtype 2a; outline: as §1
Cathepsin L2 = biological target: T1, Cathepsin L2 (Homo sapiens, UniProt O60911); test: Inhibition of human Cathepsin V
T1 sequence (O60911 whole entry): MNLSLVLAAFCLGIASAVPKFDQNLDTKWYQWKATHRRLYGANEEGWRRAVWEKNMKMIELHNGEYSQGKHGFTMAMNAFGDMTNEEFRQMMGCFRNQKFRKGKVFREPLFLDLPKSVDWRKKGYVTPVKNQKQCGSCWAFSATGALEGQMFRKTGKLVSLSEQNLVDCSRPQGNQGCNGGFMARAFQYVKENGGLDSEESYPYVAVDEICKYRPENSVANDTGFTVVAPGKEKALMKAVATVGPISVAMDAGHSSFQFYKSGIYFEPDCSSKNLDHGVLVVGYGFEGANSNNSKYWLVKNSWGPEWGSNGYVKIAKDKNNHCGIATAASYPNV

Hepatitis C virus [3] = test: Inhibition of Hepatitis C virus genotype 1b NS3/4A protease activity; design: species or system Hepatitis C virus subtype 1b; outline: as §1
Neutrophil elastase = biological target: T2, Neutrophil elastase (Homo sapiens, UniProt P08246); test: Inhibition of human Neutrophil elastase 2
T2 sequence (P08246 whole entry): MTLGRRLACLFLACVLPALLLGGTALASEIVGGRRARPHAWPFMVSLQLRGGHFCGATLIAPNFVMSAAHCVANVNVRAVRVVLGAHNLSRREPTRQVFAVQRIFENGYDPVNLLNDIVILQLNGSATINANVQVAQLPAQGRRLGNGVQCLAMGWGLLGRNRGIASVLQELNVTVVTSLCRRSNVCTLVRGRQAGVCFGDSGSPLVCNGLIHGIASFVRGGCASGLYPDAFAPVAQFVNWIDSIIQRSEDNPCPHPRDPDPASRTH

[4] = biological target: Chymotrypsin-like elastase family member 1 (Homo sapiens, UniProt Q9UNI1); test: Inhibition of human Pancreatic elastase 1
Chain of Chymotrypsin-like elastase family member 1 (Q9UNI1 whole entry): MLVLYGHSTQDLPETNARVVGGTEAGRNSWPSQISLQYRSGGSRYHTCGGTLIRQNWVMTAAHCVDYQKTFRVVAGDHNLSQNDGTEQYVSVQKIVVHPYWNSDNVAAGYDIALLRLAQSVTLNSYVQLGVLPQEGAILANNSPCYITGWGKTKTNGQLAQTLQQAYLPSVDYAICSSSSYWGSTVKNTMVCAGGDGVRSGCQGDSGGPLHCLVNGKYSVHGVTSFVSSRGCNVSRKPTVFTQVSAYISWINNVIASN

Cathepsin S = Cathepsin S (Homo sapiens, UniProt P25774); test: Inhibition of human Cathepsin S
Chain of Cathepsin S (P25774 whole entry): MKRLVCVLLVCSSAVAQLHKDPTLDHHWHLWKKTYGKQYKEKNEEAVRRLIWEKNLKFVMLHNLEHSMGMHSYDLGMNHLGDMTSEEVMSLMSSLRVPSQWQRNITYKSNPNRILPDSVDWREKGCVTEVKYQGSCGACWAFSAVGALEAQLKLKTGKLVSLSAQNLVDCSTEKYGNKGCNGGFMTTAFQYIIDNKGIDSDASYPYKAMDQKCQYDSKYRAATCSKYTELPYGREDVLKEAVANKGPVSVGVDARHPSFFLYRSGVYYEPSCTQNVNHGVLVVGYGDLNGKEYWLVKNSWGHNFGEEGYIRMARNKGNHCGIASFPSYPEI

Hepatitis C virus [5] = test: Antiviral activity against Hepatitis C virus genotype 1b infected in […] cell by cell-based HCV replicon assay in presence of 50% normal human serum; format: functional, organism-based, Hepacivirus hominis
Outline: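 Stable genotype 1b (con1) replicon cell line HB1, assayed in the presence of 50% normal human serum.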

Cathepsin B = Cathepsin B (Homo sapiens, UniProt P07858); test: Inhibition of human Cathepsin B
Cathepsin F = biological target: T3, Cathepsin F (Homo sapiens, UniProt Q9UBX1); test: Inhibition of human Cathepsin F
T3 sequence (Q9UBX1 whole entry): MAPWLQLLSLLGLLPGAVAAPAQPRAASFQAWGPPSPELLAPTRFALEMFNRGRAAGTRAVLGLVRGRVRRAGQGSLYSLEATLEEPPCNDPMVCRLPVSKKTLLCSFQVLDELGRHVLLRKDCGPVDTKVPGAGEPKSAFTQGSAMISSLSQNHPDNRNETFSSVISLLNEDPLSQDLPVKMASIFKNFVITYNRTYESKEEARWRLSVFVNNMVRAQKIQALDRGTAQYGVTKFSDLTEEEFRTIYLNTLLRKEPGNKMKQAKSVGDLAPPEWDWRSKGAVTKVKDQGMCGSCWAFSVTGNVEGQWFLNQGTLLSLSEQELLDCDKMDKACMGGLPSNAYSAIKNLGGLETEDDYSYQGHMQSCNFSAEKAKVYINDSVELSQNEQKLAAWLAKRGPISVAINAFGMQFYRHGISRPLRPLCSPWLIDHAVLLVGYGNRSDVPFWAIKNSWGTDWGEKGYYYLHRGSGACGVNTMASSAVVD

Hepatitis C virus [6] = test: Antiviral activity against Hepatitis C virus genotype 2a infected in […] cell by cell-based HCV replicon assay in presence of 10% fetal bovine serum; format: functional, organism-based, Hepacivirus hominis
Hepatitis C virus [7] = test: Antiviral activity against Hepatitis C virus genotype 1b infected in […] cell by cell-based HCV replicon assay in presence of 10% fetal bovine serum; format: functional, organism-based, Hepacivirus hominis
Outline: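 Stable genotype 1b (con1) replicon cell line HB1, assayed in medium with 10% fetal bovine serum.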

[8] = Inhibition of Hepatitis C virus genotype 2b NS3/4A protease activity; design: species or system Hepatitis C virus subtype 2b; outline: as §1
Chymase = biological target: T4, Chymase (Homo sapiens, UniProt P23946); test: Inhibition of human Chymase
T4 sequence (P23946 whole entry): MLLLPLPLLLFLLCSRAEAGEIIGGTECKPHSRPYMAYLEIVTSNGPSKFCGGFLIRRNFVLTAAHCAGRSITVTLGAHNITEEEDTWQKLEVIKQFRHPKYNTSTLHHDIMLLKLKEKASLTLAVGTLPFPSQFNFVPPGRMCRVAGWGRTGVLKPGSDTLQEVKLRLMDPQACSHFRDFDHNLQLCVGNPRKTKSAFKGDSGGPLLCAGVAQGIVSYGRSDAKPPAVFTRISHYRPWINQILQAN

Cathepsin K = biological target: T5, Cathepsin K (Homo sapiens, UniProt P43235); test: Inhibition of human Cathepsin K
T5 sequence (P43235 whole entry): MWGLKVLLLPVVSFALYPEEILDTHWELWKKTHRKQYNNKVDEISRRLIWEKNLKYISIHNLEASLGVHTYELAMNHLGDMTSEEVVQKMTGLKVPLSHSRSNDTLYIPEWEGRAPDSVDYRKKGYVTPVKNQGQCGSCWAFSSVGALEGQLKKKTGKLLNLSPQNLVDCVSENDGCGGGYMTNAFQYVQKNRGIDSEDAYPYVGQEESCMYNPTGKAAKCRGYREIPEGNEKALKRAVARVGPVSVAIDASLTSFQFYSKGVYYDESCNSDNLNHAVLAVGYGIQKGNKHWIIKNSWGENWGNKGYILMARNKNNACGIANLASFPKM

Procathepsin L = Procathepsin L (Homo sapiens, UniProt P07711); test: Inhibition of human Cathepsin L
Chain of Procathepsin L (P07711 whole entry): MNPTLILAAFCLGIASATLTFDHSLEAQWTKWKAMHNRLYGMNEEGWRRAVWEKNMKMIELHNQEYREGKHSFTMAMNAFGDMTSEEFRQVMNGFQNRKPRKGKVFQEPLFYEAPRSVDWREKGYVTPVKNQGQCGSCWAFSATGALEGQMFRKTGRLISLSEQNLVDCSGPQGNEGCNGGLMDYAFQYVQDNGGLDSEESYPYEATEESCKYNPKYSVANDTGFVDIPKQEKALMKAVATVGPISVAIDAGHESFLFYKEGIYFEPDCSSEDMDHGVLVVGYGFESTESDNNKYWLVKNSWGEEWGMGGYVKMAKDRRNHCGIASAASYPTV

[9] = Cytotoxicity against […] cells; format: cell-based; conditions: HB1
Serine protease 1 = Serine protease 1 (Homo sapiens, UniProt P07477); test: Inhibition of human Trypsin activity
Chain of Serine protease 1 (P07477 whole entry): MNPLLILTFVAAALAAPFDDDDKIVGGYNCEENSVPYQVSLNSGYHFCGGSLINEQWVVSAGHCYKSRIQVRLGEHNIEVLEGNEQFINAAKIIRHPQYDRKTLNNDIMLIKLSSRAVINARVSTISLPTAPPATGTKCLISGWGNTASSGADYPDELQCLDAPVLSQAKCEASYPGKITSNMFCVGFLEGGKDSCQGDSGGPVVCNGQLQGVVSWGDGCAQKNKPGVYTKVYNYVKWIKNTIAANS

[10] = Inhibition of human Chymotrypsin

Row | IC50 (Cathepsin L2) | IC50 (Neutrophil elastase) | IC50 [4] | IC50 (Cathepsin S) | IC50 (Cathepsin B) | IC50 (Cathepsin F) | EC50 (Hepatitis C virus [6]) | EC50 (Hepatitis C virus [7]) | IC50 (Chymase) | IC50 (Cathepsin K) | IC50 (Procathepsin L) | IC50 (Serine protease 1) | IC50 [10] | Compound | Ki [1] | Ki [2] | Ki (Hepatitis C virus [3]) | EC50 (Hepatitis C virus [5]) | Ki [8] | EC50 [9]
1 | 75 nM | > 10000 nM | > 10000 nM | 120 nM | > 3300 nM | 1100 nM | 170 nM | 480 nM | 32 nM | 40 nM | 760 nM |  |  | CC(C)(C)NC(=O)N[C@H](C(=O)N1C[C@H]2[C@@H]([C@H]1C(=O)NC(CC1CCC1)C(=O)C(N)=O)C2(C)C)C(C)(C)C (some centres undefined) [BOCEPREVIR] | 21 nM | 25 nM | 28 nM | 1180 nM | 21 nM | > 50000 nM
2 | 1350 nM | 8000 nM | 30 nM | 300 nM | 4400 nM | > 10000 nM | 390 nM | 1100 nM | 26 nM | 630 nM | 3500 nM | > 10000 nM | 3000 nM | CCC[C@H](NC(=O)[C@@H]1[C@H]2CCC[C@H]2CN1C(=O)[C@@H](NC(=O)[C@@H](NC(=O)c1cnccn1)C1CCCCC1)C(C)(C)C)C(=O)C(=O)NC1CC1 [TELAPREVIR] | 130 nM | 54 nM | 93 nM | 8600 nM | 42 nM | > 50000 nM

Row | Compound | IC50 (Cathepsin L2) | IC50 (Neutrophil elastase) | IC50 [4] | IC50 (Cathepsin S) | IC50 (Cathepsin B) | IC50 (Cathepsin F) | EC50 (Hepatitis C virus [6]) | EC50 (Hepatitis C virus [7]) | IC50 (Chymase) | IC50 (Cathepsin K) | IC50 (Procathepsin L) | IC50 (Serine protease 1) | IC50 [10] | Ki [1] | Ki [2] | Ki (Hepatitis C virus [3]) | EC50 (Hepatitis C virus [5]) | Ki [8] | EC50 [9]
3 | COc1ccc2c(O[C@@H]3C[C@H]4C(=O)N[C@]5(C(=O)O)C[C@H]5/C=C\CCCCC[C@H](NC(=O)OC5CCCC5)C(=O)N4C3)cc(-c3csc(NC(C)C)n3)nc2c1 [CILUPREVIR] |  |  |  |  |  |  | 27 nM | 3 nM |  |  |  |  |  | 0.81 nM | 7 nM | 0.3 nM | 17 nM | 61 nM | 50000 nM
